Columns and labels:
PB1(5) bromodomain = PB1(5) bromodomain (Homo sapiens, UniProt Q86U86); experiment: DSF thermal shift, PB1; format: binding; details: fragment screen against PB1(5); confirmed by ITC
SMARCA4 = SMARCA4 (Homo sapiens, UniProt P51532); experiment: SMARCA4 FRAP assay; format: cell-based
Summary of the method: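 Run like the SMARCA2 FRAP: U2OS cells treated with the HDAC inhibitor SAHA to induce hyperacetylation, transfected with a GFP-tagged bromodomain construct, and exposed to test compound. Chromatin displacement is read as the fluorescence recovery half-time after photobleaching.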

[1] = test system: clear cell renal cell carcinoma cell lines (786-O and Rcc4); experiment: ccRCC cell line proliferation; format: cell-based; details: 786-O (wild type PB1) and Rcc4 (PB1 downregulation)
[2] = test system: C2C12 and C3H10T1/2 cells; experiment: MTT cell viability assay; format: cell-based; details: up to 50 μM dose, 72 hours
[3] = Chemical stability in cell media; format: physicochemical; details: after one week in cell media at 37°C
[4] = test system: C3H10T1/2 mesenchymal cells; experiment: Adipocyte differentiation; format: cell-based; details: 20 μM
Family VIII bromodomains = experiment: Isothermal Titration Calorimetry, Family VIII bromodomains; format: binding
GFP-SMARCA2 in U2OS = GFP-SMARCA2 in U2OS (Homo sapiens, UniProt P51531); experiment: SMARCA2 FRAP assay; format: cell-based; details: U2OS treated with SAHA
Chain of GFP-SMARCA2 in U2OS (P51531 1-1572 isoform P51531-2): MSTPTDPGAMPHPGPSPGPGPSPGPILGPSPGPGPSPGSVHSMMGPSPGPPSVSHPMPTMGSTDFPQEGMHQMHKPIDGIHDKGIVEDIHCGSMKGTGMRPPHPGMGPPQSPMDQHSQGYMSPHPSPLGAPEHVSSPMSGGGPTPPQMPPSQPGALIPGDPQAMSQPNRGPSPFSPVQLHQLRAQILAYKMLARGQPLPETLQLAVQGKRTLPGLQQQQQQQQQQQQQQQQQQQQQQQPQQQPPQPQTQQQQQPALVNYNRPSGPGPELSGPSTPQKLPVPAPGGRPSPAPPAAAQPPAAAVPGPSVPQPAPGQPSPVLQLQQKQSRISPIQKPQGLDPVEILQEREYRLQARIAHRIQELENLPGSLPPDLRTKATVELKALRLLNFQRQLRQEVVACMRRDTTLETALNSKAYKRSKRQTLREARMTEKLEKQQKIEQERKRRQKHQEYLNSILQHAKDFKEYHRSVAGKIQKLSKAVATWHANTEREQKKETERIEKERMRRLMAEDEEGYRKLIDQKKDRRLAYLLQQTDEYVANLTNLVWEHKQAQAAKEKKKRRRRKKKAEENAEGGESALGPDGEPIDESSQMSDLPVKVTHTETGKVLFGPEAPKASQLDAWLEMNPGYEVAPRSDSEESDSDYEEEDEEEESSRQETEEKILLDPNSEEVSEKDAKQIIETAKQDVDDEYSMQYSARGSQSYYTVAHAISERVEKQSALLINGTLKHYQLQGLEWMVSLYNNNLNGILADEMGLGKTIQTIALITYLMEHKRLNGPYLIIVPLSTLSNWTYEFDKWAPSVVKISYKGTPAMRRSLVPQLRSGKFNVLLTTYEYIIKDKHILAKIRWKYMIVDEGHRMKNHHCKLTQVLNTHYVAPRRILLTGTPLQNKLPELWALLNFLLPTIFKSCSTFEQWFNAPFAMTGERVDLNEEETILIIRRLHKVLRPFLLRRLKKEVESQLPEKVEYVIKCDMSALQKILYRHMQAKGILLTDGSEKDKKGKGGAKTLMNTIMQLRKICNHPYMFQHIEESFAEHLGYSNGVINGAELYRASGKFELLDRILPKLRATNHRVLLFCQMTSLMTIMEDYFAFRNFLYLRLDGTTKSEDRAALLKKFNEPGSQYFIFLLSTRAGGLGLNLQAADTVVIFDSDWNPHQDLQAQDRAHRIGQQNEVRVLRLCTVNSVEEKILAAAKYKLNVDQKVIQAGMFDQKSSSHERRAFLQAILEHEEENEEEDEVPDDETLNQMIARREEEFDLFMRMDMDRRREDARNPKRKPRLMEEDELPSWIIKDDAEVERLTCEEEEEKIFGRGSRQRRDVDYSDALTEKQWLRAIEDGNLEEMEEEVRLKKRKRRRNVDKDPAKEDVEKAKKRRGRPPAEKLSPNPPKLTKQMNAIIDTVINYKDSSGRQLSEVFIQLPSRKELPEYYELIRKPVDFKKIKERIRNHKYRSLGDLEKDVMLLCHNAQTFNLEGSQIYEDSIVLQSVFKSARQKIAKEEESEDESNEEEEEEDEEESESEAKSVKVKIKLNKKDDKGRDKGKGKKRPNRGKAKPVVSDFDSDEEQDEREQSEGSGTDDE

[5] = test system: non-family VIII bromodomains; experiment: BROMOscan profiling from DiscoveRx; format: binding
[6] = test system: non-family VIII bromodomains; experiment: Tm shift panel of 40 bromodomain proteins; format: binding
GFP-PB1 = GFP-PB1 (Homo sapiens, UniProt Q86U86); experiment: PB1 FRAP assay; format: cell-based; details: SAHA treated
Chain of GFP-PB1 (Q86U86 whole entry): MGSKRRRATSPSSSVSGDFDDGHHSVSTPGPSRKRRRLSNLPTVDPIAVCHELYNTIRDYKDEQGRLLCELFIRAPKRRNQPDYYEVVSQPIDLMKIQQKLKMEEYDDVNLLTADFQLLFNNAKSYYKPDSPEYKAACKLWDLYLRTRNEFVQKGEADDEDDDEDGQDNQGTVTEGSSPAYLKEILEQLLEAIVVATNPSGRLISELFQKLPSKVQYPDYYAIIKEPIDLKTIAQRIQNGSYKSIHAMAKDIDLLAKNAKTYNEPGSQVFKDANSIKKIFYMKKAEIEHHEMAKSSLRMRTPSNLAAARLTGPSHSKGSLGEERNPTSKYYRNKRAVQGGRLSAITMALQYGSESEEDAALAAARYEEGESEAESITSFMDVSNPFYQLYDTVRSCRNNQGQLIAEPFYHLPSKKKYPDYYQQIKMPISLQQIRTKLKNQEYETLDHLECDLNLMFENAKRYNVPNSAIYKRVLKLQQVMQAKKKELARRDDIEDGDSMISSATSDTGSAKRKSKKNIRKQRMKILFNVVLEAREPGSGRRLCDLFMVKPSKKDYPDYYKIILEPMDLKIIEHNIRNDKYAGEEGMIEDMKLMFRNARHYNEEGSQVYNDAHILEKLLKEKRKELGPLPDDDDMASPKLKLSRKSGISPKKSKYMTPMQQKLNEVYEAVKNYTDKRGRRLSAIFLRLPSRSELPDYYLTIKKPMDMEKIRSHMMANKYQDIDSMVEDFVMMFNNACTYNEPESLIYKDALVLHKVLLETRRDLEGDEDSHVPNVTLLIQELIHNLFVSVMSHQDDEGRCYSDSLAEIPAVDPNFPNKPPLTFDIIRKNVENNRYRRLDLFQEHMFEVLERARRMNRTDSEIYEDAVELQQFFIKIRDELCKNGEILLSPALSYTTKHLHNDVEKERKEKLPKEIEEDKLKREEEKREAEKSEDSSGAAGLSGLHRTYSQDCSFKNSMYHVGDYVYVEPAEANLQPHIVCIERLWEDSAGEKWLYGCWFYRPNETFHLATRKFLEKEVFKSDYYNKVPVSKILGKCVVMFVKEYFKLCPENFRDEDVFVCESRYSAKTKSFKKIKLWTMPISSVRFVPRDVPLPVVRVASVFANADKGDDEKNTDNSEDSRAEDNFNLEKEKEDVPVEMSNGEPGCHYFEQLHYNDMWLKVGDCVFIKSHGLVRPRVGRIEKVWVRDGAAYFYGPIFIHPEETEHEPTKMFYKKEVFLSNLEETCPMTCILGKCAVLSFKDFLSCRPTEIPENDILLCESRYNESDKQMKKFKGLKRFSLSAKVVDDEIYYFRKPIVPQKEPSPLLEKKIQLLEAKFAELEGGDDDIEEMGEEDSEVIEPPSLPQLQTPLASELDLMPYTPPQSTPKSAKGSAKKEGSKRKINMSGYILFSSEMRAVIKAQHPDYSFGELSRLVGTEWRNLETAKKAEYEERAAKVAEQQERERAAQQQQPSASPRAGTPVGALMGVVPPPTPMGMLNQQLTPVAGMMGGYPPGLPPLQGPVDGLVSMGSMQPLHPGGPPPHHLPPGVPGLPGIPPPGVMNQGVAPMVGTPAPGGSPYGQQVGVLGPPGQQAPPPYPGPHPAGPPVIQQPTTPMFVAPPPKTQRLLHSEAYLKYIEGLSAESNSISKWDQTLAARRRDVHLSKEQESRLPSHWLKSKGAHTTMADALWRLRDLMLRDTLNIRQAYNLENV
Summary of the method: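 GFP-tagged PB1 (wild type or N263A / N707F acetyl-lysine-site mutants) expressed by transfection in cells pretreated with SAHA (2.5 μM) to hyperacetylate chromatin. Test compound given at several doses. Read-out is the half-time (t½) of fluorescence recovery after photobleaching, averaged from individual recovery curves of at least 20 cells per group with SEM. p-values are relative to wild type with SAHA.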

Chain of SMARCA4 (P51532 whole entry): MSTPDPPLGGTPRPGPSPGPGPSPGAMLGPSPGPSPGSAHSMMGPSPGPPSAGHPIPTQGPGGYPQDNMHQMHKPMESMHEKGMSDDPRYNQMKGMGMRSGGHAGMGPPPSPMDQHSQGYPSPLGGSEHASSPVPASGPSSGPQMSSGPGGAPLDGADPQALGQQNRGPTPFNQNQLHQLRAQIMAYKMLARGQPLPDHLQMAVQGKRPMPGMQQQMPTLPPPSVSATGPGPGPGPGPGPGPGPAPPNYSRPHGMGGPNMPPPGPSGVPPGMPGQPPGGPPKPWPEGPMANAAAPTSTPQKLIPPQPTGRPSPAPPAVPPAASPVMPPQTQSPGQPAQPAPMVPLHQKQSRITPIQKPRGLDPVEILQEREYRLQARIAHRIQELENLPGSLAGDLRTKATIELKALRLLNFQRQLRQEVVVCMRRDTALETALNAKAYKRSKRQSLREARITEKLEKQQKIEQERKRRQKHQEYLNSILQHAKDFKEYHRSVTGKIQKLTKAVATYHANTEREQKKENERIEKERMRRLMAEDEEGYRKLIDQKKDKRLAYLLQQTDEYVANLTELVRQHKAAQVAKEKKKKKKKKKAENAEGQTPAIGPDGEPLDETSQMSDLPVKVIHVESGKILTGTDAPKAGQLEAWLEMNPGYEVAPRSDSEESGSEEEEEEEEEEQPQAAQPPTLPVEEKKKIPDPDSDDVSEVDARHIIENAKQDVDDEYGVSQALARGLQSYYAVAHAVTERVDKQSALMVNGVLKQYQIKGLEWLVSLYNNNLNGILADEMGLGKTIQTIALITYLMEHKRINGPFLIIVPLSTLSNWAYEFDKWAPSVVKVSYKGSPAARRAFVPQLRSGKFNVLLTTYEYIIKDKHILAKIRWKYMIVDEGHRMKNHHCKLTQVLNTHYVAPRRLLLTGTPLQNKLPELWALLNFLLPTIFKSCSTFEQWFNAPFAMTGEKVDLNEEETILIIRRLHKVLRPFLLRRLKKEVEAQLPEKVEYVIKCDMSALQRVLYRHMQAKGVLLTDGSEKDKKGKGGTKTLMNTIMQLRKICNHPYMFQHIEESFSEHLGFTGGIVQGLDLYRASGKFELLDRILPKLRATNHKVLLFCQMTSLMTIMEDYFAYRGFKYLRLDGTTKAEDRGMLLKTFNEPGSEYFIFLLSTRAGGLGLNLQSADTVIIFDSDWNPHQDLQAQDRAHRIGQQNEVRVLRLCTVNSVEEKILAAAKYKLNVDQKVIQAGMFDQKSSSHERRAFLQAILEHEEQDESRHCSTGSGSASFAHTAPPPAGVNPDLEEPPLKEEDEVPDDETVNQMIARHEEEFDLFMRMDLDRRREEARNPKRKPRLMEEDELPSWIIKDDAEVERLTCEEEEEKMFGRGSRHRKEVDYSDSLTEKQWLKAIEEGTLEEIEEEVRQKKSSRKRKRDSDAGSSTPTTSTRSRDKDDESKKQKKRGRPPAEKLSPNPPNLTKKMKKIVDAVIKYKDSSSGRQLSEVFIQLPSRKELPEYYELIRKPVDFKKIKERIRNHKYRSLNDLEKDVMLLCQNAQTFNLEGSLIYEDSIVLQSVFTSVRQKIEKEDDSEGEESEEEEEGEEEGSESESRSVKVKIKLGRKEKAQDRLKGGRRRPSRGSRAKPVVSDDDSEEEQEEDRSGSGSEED
Chain of PB1(5) bromodomain (Q86U86 653-763 limits assumed): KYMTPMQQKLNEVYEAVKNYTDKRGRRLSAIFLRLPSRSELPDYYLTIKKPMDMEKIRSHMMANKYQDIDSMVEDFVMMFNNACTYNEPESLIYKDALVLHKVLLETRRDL

Compound: O=C(O)c1ccccc1O [Compound 1, salicylic acid]
- fragment screen hit quality (DSF) (PB1(5) bromodomain): weak, but highly ligand efficient hit

Compound: O=C(/C=C/N1C[C@H]2C[C@@H]1CN2c1ccccn1)c1ccccc1O [Compound 16, (E)-1-(2-hydroxyphenyl)-3-((1R,4R)-5-(pyridin-2-yl)-2,5-diazabicyclo[2.2.1]heptan-2-yl)prop-2-en-1-one]
- SMARCA4 in cell target engagement (FRAP) (SMARCA4): confirmed
- effect on cell line proliferation [1]: did not show any effect
- cytotoxic effect (MTT cell viability) [2]: did not have significant cytotoxic effect
- compound recovered [3]: Greater than 90%
- inhibition of adipogenesis [4]: Near complete inhibition

Compound: O=C(/C=C/N1[C@H]2CC[C@@H]1c1ncnc(NC3CC3)c1C2)c1ccccc1O [Compound 17]
- binding to Family VIII bromodomains by ITC (Family VIII bromodomains): potent binder to most of the Family VIII bromodomains
- SMARCA4 in cell target engagement (FRAP) (SMARCA4): confirmed
- effect on cell line proliferation [1]: did not show any effect
- FRAP half-recovery time (t1/2) of GFP-SMARCA2 (GFP-SMARCA2 in U2OS): accelerated FRAP half-recovery time (t1/2) significantly in a dose dependent manner
- selectivity over non-family VIII bromodomains, BROMOscan [5]: not active
- selectivity over non-family VIII bromodomains, Tm shift panel [6]: not active
- displacement of GFP-PB1 from chromatin (FRAP) (GFP-PB1; 1 μM): able to displace PB1 from chromatin

Compound: C#CCNc1ccnc(N2C[C@H]3C[C@@H]2CN3/C=C/C(=O)c2cccc(OC)c2O)n1 [Compound 18]
- half-recovery time of GFP-PB1 (FRAP) (GFP-PB1): no effect

— PMC5034155 (Journal of medicinal chemistry, 2016)
